Experimental data published in PMC5093073 (Cancer prevention research (Philadelphia, Pa.), 2016).
Entries after “also recorded” stand apart in the source; their conditions may differ. Where two headings read alike, the source gives them in different places.

Experiments:
[1] = system: COX-derived PGE2 in H2122 lung adenocarcinoma cells; assay: PGE2 biosynthesis from [2H8]AA in H2122 cells; assay type: cell-based, human
How it was run: (§1)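 Cells grown in DMEM with 10% FBS at 37°C, 5% CO₂, then given 1 ng/ml IL-1β for 24 h at 90% confluence to induce COX-2. In albumin-free medium, cells were preincubated for 30 min at 37°C with graded concentrations of test compound. Then 2.0 µM [²H₈]AA was added for 15 min, and the medium was harvested for GC/NICI/MS measurement of [²H₈]-PGE₂.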

[2] = system: platelet-A549 cell aggregates; assay type: cell-based, human; conditions: platelets from blood treated with 100 µM aspirin 40 min, washed, ADP-activated
platelet TxB2 production = assay: Serum thromboxane B2 levels in healthy volunteers; assay type: in vivo, human; conditions: aspirin 81 mg daily 2 weeks
[3] = system: COX-derived PGE2 in HCC827 lung adenocarcinoma cells; assay: PGE2 biosynthesis from [2H8]AA in HCC827 cells; assay type: cell-based; conditions: Homo sapiens, HCC827, read-out: IC50 for inhibition of PGE2 biosynthesis
[4] = system: systemic PGE2 biosynthesis; assay: Urinary PGE-M; assay type: in vivo, human; conditions: for reduction in extra-platelet PGE2 production: corrected for platelet-derived PGE2, aspirin 81 mg daily 2 weeks; for reduction of urinary PGE-M levels: aspirin 81 mg daily 2 weeks
[5] = system: COX-derived PGE2 in HT-29 colon cancer cells; assay: PGE2 biosynthesis from [2H8]AA in HT-29 cells; assay type: cell-based; conditions: Homo sapiens, HT-29, read-out: IC50 for inhibition of PGE2 biosynthesis
[6] = system: COX-derived PGE2 in HCA-7 colon cancer cells; assay: PGE2 biosynthesis from [2H8]AA in HCA-7 cells; assay type: cell-based; conditions: Homo sapiens
How it was run: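 HCA-7 cells were grown in DMEM with 10% FBS at 37°C, 5% CO₂, without IL-1β activation. In albumin-free medium, cells were preincubated for 30 min at 37°C with test compound. Then 2.0 µM [²H₈]AA was added and incubation continued for 15 min. The harvested medium was analysed by GC/NICI/MS for [²H₈]-PGE₂.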

COX-2 = target: T1, COX-2 (Homo sapiens, UniProt P35354); assay type: cell-based; conditions: IL-1β-activated A549, pretreated with 100 µM aspirin
T1 sequence (P35354 18-604): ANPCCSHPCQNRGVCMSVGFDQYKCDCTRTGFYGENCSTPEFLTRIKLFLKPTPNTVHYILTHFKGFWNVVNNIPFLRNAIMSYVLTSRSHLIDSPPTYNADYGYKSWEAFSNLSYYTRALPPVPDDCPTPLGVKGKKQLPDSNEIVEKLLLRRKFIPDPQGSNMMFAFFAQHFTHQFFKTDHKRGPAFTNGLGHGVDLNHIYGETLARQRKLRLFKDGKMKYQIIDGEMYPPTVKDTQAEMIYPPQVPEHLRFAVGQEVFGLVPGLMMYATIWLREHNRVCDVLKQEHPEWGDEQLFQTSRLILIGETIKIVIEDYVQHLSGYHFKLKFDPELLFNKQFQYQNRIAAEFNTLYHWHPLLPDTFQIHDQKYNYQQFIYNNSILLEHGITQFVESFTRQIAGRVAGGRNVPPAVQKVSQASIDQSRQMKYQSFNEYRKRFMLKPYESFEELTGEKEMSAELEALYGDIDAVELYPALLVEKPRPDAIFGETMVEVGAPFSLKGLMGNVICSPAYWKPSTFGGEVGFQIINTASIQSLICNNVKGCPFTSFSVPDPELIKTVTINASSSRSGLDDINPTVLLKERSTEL

[7] = system: COX-derived PGE2 in A549 lung adenocarcinoma cells; assay: PGE2 biosynthesis from [2H8]AA in A549 cells; assay type: cell-based, human; conditions: for inhibition of PGE2 synthesis: IL-1β-activated A549, 100 nM inhibitor
How it was run: as §1

[8] = system: adenocarcinoma metastasis; conditions: cited from earlier work
[9] = system: COX-1 in human washed platelets; assay: Prostanoid; assay type: cell-based; conditions: 100 nM inhibitor; for effect on TxB2 synthesis by washed platelets: platelets without A549 cells
[10] = system: systemic PGE2 biosynthesis; conditions: ibuprofen 800 mg 4 times daily; cited from earlier work

SMILES: CC(=O)Oc1ccccc1C(=O)O [aspirin, acetyl salicylic acid]
- IC50 ([1]; Homo sapiens, NCI-H2122, read-out: IC50 for inhibition of PGE2 biosynthesis): 15 ± 1.3 µM
- COX-2 protein expression in A549 cells [2]: still upregulated
- PGE2 production by platelet-A549 aggregates [2]: significantly inhibited; also recorded: effectively blocked
- reduction of serum thromboxane B2 levels (platelet TxB2 production): 96.6%
- IC50 [3]: 22.5 ± 3.2 µM
- reduction in extra-platelet PGE2 production ([4]; females): 55.4%
- reduction of urinary PGE-M levels ([4]; healthy females): 56%
- reduction of urinary PGE-M levels ([4]; healthy males): 39%
- reduction in extra-platelet PGE2 production ([4]; males): 38.6%
- IC50 [5]: 8.9 ± 1.2 µM
- IC50 ([6]; HCA-7, read-out: IC50 for inhibition of PGE2 biosynthesis): 3.9 ± 0.7 µM
- blockade of COX-2 labeling by fluorocoxib A (COX-2): effectively blocked COX-2 labeling; also recorded: inhibited COX-2 associated fluorocoxib A fluorescence
- IC50 ([7]; Homo sapiens, A549, read-out: IC50 for inhibition of PGE2 biosynthesis): 7.2 ± 1.1 µM
- hazard ratio for later metastasis ([8]; adenocarcinomas other than those of the colon): 0.47
- hazard ratio for later metastasis ([8]; colon cancers, no metastasis at diagnosis, 95% CI 0.03–0.56, p=0.007): 0.13
- reduction of development of metastases ([8]; patients who develop cancer while receiving aspirin): 69%

SMILES: Cc1onc(-c2ccccc2)c1-c1ccc(S(N)(=O)=O)cc1 [valdecoxib]
- inhibition of PGE2 synthesis ([1]; H2122, 100 nM inhibitor): fully inhibited
- effect on TxB2 synthesis by washed platelets [9]: no effect
- inhibition at 0.1 µM ([6]; HCA-7, read-out: inhibition of PGE2 synthesis): 60%
- inhibition of PGE2 synthesis [7]: fully inhibited

SMILES: CC(C)Cc1ccc(C(C)C(=O)O)cc1 (stereo not drawn) [ibuprofen]
- reduction of PGE2 production in humans [10]: 63%

SMILES: CS(=O)(=O)Nc1ccc([N+](=O)[O-])cc1OC1CCCCC1 [NS-398]
- effect on PGE2 production in washed platelets [9]: does not block
- effect on TxB2 synthesis by washed platelets [9]: did not inhibit; also recorded: does not block
- inhibition of PGE2 synthesis [7]: fully blocks
